Measured values taken from ChEMBL document CHEMBL1165887, “Structure-activity relationships of monomeric C2-aryl pyrrolo[2,1-c][1,4]benzodiazepine (PBD) antitumor agents” (J Med Chem, 2010).

Key:
[1] = Growth inhibition of human NCI60 cells after 48 hrs by SRB assay; format: functional; details: NCI60, 48 h; for CC50: read-out: LC50 (the source's name)
K562 = experiment: Cytotoxicity against human K562 cells after 96 hrs by alamar blue assay; format: functional, cell-based; details: K562, 96 h
How it was run: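 K562 cells kept in RPMI with 10% fetal calf serum and 2 mM glutamine, seeded at 10⁴ cells/mL. Compounds serially diluted in DMSO and added in triplicate; exposure 96 h at 37 °C, 5% CO₂. Alamar Blue (1 μM final) then added for a further 4 h; read by fluorescence emission at 580-620 nm.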

Structure (SMILES): COc1cc2c(cc1OC)C(=O)N1C=C(c3ccccc3)C[C@H]1[C@H](S(=O)(=O)O)N2
- GI50 [1]: 0.054 µM
- TGI [1]: 0.43 µM
- CC50 [1]: 0.0025 µM
- IC50 (K562): 0.0165 µM

Structure (SMILES): COc1cc2c(cc1OC)C(=O)N1C=C(c3ccc(F)cc3)C[C@H]1[C@H](S(=O)(=O)O)N2
- GI50 [1]: 0.005 µM
- TGI [1]: 0.04 µM
- CC50 [1]: 0.0016 µM
- IC50 (K562): 0.0163 µM

Structure (SMILES): COc1cc2c(cc1OC)C(=O)N1C=C(c3cccc(Cl)c3)C[C@H]1C=N2
- GI50 [1]: 0.017 µM
- TGI [1]: 0.1 µM
- CC50 [1]: 0.54 µM
- IC50 (K562): 0.0194 µM

Structure (SMILES): COc1cc2c(cc1OC)C(=O)N1C=C(c3ccc(C(=O)NCCO)cc3)C[C@H]1C=N2
- GI50 [1]: 0.158 µM
- TGI [1]: 1.86 µM
- CC50 [1]: 12.6 µM
- IC50 (K562): 0.161 µM

Structure (SMILES): COc1cc2c(cc1OC)C(=O)N1C=C(c3cccnc3)C[C@H]1C=N2
- GI50 [1]: 0.005 µM
- TGI [1]: 0.07 µM
- CC50 [1]: 17 µM
- IC50 (K562): 0.0182 µM

Structure (SMILES): COc1cc2c(cc1OC)C(=O)N1C=C(/C=C/c3ccc(F)cc3)C[C@H]1C=N2
- GI50 [1]: 0.005 µM
- TGI [1]: 0.01 µM
- CC50 [1]: 1.1 µM
- IC50 (K562): 0.00013 µM

Structure (SMILES): COc1cc2c(cc1OC)C(=O)N1C=C(c3ccc(C(C)(C)C)cc3)C[C@H]1[C@H](S(=O)(=O)O)N2
- GI50 [1]: 0.008 µM
- TGI [1]: 0.05 µM
- CC50 [1]: 0.0478 µM
- IC50 (K562): 0.07 µM

Structure (SMILES): COc1cc2c(cc1OC)C(=O)N1C=C(c3ccc(NC(C)=O)cc3)C[C@H]1C=N2
- GI50 [1]: 0.006 µM
- TGI [1]: 0.2 µM
- CC50 [1]: 11.5 µM
- IC50 (K562): 0.0297 µM

Structure (SMILES): COc1cc2c(cc1OC)C(=O)N1C=C(c3ccc(C(=O)NCCN(C)C)cc3)C[C@H]1C=N2
- GI50 [1]: 0.019 µM
- TGI [1]: 0.09 µM
- CC50 [1]: 3.89 µM
- IC50 (K562): 0.114 µM

Structure (SMILES): COc1cc2c(cc1OC)C(=O)N1C=C(/C=C/c3ccc(Cl)cc3)C[C@H]1C=N2
- GI50 [1]: 0.005 µM
- TGI [1]: 0.02 µM
- CC50 [1]: 1 µM
- IC50 (K562): 0.0154 µM

Structure (SMILES): COc1cc2c(cc1OC)C(=O)N1C=C(c3ccncc3)C[C@H]1C=N2
- GI50 [1]: 0.018 µM
- TGI [1]: 0.6 µM
- CC50 [1]: 26.9 µM
- IC50 (K562): 0.0287 µM

Structure (SMILES): COc1cc2c(cc1OC)C(=O)N1C=C(c3ccc(N4CCN(C)CC4)cc3)C[C@H]1C=N2
- GI50 [1]: 0.005 µM
- TGI [1]: 0.08 µM
- CC50 [1]: 8.32 µM
- IC50 (K562): 0.00063 µM

Structure (SMILES): COc1cc2c(cc1OC)C(=O)N1C=C(c3ccc(Br)cc3)C[C@H]1C=N2
- IC50 (K562): 0.237 µM

Structure (SMILES): COc1cc2c(cc1OC)C(=O)N1C=C(c3cn[nH]c3)C[C@H]1C=N2
- GI50 [1]: 0.012 µM
- TGI [1]: 0.27 µM
- CC50 [1]: 6.46 µM
- IC50 (K562): 0.0201 µM

Structure (SMILES): COc1cc2c(cc1OC)C(=O)N1C=C(c3ccc(N4CCOCC4)cc3)C[C@H]1C=N2
- GI50 [1]: 0.005 µM
- TGI [1]: 0.16 µM
- CC50 [1]: 13.2 µM
- IC50 (K562): 0.0088 µM

Structure (SMILES): COc1cc2c(cc1OC)C(=O)N1C=C(/C=C/c3ccc(C(F)(F)F)cc3)C[C@H]1C=N2
- GI50 [1]: 0.003 µM
- TGI [1]: 0.02 µM
- CC50 [1]: 1.1 µM
- IC50 (K562): 0.0312 µM

Structure (SMILES): COc1cc2c(cc1OC)C(=O)N1C=C(c3cccc4ccccc34)C[C@H]1C=N2
- GI50 [1]: 0.138 µM
- TGI [1]: 0.95 µM
- CC50 [1]: 13.9 µM
- IC50 (K562): 0.572 µM

Structure (SMILES): COc1cc2c(cc1OC)C(=O)N1C=C(c3ccc(C(N)=O)cc3)C[C@H]1C=N2
- GI50 [1]: 0.009 µM
- TGI [1]: 0.46 µM
- CC50 [1]: 13.8 µM
- IC50 (K562): 0.0156 µM

Structure (SMILES): COc1cc2c(cc1OC)C(=O)N1C=C(c3cccc4c3Sc3ccccc3S4)C[C@H]1C=N2
- GI50 [1]: 0.501 µM
- TGI [1]: 1.74 µM
- CC50 [1]: 8.91 µM
- IC50 (K562): > 1 µM

Structure (SMILES): COc1cccc(C2=CN3C(=O)c4cc(OC)c(OC)cc4N[C@@H](S(=O)(=O)O)[C@@H]3C2)c1
- GI50 [1]: 0.005 µM
- TGI [1]: 0.07 µM
- CC50 [1]: 0.0004 µM
- IC50 (K562): 0.0071 µM

Structure (SMILES): COc1cc2c(cc1OC)C(=O)N1C=C(c3ccc(C(=O)NCCCN(C)C)cc3)C[C@H]1C=N2
- GI50 [1]: 0.058 µM
- TGI [1]: 0.83 µM
- CC50 [1]: 35.5 µM
- IC50 (K562): 0.165 µM

Structure (SMILES): COc1cc2c(cc1OC)C(=O)N1C=C(c3cccc(C(=O)O)c3)C[C@H]1C=N2
- IC50 (K562): > 1 µM
